Assay results published in PMC9463373 (Heliyon, 2022).
Entries after “also recorded” stand apart in the source; their conditions may differ.

What was measured:
Escherichia coli AG100 = test: Real-time ethidium bromide accumulation assay; assay type: cell-based; details: E. coli AG100, ethidium bromide accumulation, minute 60, positive control 50 μM
Outline: (§1)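 Bacteria were grown to OD600 0.6 (E. coli AG100 in LB; S. aureus in TSB), PBS-washed and resuspended in PBS. Test compound at ½ MIC (100 μM if MIC >100) in PBS with 2 μg/mL EB, mixed 1:1 with the suspension. Fluorescence (ex 525/em 615 nm) read each minute for 1 h. Positive controls: CCCP 50 μM (E. coli), reserpine 25 μM (S. aureus). RFI taken from the accumulation curves.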

[1] = system: multidrug resistant COLO 320 colonic adenocarcinoma cells overexpressing the ABCB1 transporter; test: Checkerboard combination assay with doxorubicin; assay type: cell-based, human; details: for Type of interaction / Combination index (CI): with doxorubicin; for Combination index (CI): CI at ED50; for effects with doxorubicin (in words): at certain / particular concentrations
Outline: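 Test compounds diluted against doxorubicin in a checkerboard on ABCB1-overexpressing COLO 320 cells (RPMI 1640, 10% heat-inactivated FBS), 6 × 10³ cells/well. Incubated 72 h at 37 °C in 5% CO2. MTT added for 4 h, then SDS in 0.01 M HCl overnight. OD read at 540/630 nm. CI at ED₅₀ by Chou-Talalay median-effect: CI <1 synergism, =1 additive, >1 antagonism.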

P-glycoprotein = P-glycoprotein (Homo sapiens, UniProt P08183); test: Rhodamine 123 retention by flow cytometry; assay type: cell-based
Outline: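 COLO 205 (parental) and multidrug-resistant COLO 320 cells at 2×10^6/mL in serum-free RPMI 1640. Test compound preincubated 10 min at room temperature, then rhodamine 123 (5.2 µM final) added for 20 min at 37 °C. Cells washed twice and resuspended in PBS. FL-1 mean fluorescence read by flow cytometry against an untreated baseline. Tariquidar positive control at 0.2 µM final. FAR = (MDR treated/MDR control)/(parental treated/parental control).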

[2] = system: Staphylococcus aureus ATCC; test: Real-time ethidium bromide accumulation assay; assay type: cell-based
Outline: as §1

[3] = ratio 17.42:1, starting concentration 150 μM
[4] = ratio 34.84:1, starting concentration 150 μM
[5] = ratio 69.68:1, starting concentration 150 μM
[6] = ratio 139.36:1, starting concentration 150 μM
[7] = ratio 278.72:1, starting concentration 150 μM
[8] = ratio 557.44:1, starting concentration 150 μM
[9] = concentration 2 μM, rhodamine 123
[10] = concentration 2 μM, rhodamine 123, COLO 320 vs COLO 205
[11] = concentration 20 μM, rhodamine 123
[12] = concentration 20 μM, rhodamine 123, COLO 320 vs COLO 205
[13] = minute 60, ½ MIC concentration (or 100 μM)
[14] = ratio 23.2:1, starting concentration 200 μM
[15] = ratio 46.4:1, starting concentration 200 μM
[16] = ratio 92.8:1, starting concentration 200 μM
[17] = ratio 185.6:1, starting concentration 200 μM
[18] = ratio 371.2:1, starting concentration 200 μM
[19] = ratio 742.5:1, starting concentration 200 μM
[20] = ratio 18.4:1, starting concentration 80 μM
[21] = ratio 36.8:1, starting concentration 80 μM
[22] = ratio 73.6:1, starting concentration 80 μM
[23] = ratio 147.2:1, starting concentration 80 μM
[24] = ratio 294.4:1, starting concentration 80 μM
[25] = concentration 0.2 μM, positive control, rhodamine 123

P-glycoprotein, sequence (P08183 whole entry): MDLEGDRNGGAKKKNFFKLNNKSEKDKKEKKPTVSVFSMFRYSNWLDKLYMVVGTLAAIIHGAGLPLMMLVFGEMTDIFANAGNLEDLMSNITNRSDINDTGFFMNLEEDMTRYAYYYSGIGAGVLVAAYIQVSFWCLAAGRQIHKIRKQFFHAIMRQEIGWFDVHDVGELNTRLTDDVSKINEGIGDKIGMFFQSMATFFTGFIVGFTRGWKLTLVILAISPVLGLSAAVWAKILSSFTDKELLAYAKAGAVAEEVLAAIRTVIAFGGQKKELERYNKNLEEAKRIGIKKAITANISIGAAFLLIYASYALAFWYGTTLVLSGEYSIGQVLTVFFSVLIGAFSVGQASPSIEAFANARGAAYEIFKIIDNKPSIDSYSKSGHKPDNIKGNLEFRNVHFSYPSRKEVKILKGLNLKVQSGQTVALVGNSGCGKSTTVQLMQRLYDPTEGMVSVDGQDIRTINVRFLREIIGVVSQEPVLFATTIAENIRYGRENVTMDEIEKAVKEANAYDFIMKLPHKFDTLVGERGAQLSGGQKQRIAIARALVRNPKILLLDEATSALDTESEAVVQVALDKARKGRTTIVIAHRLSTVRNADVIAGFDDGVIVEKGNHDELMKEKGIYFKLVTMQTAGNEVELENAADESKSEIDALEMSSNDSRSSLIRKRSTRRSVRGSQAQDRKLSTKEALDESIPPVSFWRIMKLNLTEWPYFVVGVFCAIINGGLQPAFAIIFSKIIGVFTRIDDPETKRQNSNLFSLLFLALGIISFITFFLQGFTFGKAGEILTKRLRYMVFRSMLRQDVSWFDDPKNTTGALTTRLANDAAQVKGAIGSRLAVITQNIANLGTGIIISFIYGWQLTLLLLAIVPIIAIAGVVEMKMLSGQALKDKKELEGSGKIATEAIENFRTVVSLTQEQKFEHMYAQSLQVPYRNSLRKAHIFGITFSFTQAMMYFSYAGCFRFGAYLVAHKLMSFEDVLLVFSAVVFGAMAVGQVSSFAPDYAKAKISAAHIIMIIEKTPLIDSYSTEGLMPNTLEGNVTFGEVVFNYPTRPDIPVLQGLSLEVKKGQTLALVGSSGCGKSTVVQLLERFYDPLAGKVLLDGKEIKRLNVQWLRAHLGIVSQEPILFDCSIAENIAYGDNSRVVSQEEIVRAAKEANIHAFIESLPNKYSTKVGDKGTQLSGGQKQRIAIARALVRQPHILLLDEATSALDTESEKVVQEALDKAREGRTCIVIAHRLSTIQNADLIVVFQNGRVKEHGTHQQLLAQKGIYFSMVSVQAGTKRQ

With N#CC(C#N)=NNc1cccc(Cl)c1 [CCCP] the “relative fluorescence index (RFI)” value (Escherichia coli AG100) was 1.34.

CC(C)=CCOc1c2occc2cc2ccc(=O)oc12 [Compound 1, imperatorin] was tested, and the Type of interaction [1, 3] was “moderate antagonism”, the “Combination index (CI)” value [1, 3] was 1.29 and the Type of interaction [1, 4] was “additive effect”. The “Combination index (CI)” value [1, 4] was 1.06, the Type of interaction [1, 5] was “moderate synergism” and the “Combination index (CI)” value [1, 5] was 0.75. The Type of interaction [1, 6] was “moderate antagonism”, the “Combination index (CI)” value [1, 6] was 1.24 and the Type of interaction [1, 7] was “additive effect”. The “Combination index (CI)” value [1, 7] was 0.99, the Type of interaction [1, 8] was “additive effect” and the “Combination index (CI)” value [1, 8] was 0.99. The “FL-1 (mean fluorescence intensity of the cells)” value (P-glycoprotein; [9]) was 11.30, the “FAR (fluorescence activity ratio)” value (P-glycoprotein; [10]) was 1.47 and the “FL-1 (mean fluorescence intensity of the cells)” value (P-glycoprotein; [11]) was 9.82. For the same compound, the “FAR (fluorescence activity ratio)” value (P-glycoprotein; [12]) was 1.27.

COc1c2ccoc2c(OCC=C(C)C)c2oc(=O)ccc12 [Compound 2, phellopterin] was tested, and the “effects with doxorubicin (in words)” value [1] was “antagonistic effects”, the Type of interaction [1, 3] was “Antagonism” and the “Combination index (CI)” value [1, 3] was 2.31. For the same compound, the Type of interaction [1, 4] was “moderate antagonism”, the “Combination index (CI)” value [1, 4] was 1.40 and the Type of interaction [1, 5] was “moderate antagonism”. For the same compound, the “Combination index (CI)” value [1, 5] was 1.33, the Type of interaction [1, 6] was “antagonism” and the “Combination index (CI)” value [1, 6] was 1.54. For the same compound, the Type of interaction [1, 7] was “additive effect”, the “Combination index (CI)” value [1, 7] was 1.05 and the Type of interaction [1, 8] was “additive effect”. For the same compound, the “Combination index (CI)” value [1, 8] was 1.03, the “FL-1 (mean fluorescence intensity of the cells)” value (P-glycoprotein; [9]) was 11.10 and the “FAR (fluorescence activity ratio)” value (P-glycoprotein; [10]) was 1.44. For the same compound, the “FL-1 (mean fluorescence intensity of the cells)” value (P-glycoprotein; [11]) was 20.30, the “FAR (fluorescence activity ratio)” value (P-glycoprotein; [12]) was 2.63 and the “relative fluorescence index (RFI)” value [2, 13] was 5.49.

For COc1cc2ccc(=O)oc2cc1OC [Compound 3, 6,7-dimethoxycoumarin], the “effects with doxorubicin (in words)” value [1] was “synergistic effects; also recorded: antagonistic effects”, the Type of interaction [1, 14] was “antagonism” and the “Combination index (CI)” value [1, 14] was 2.06. The Type of interaction [1, 15] was “moderate antagonism”, the “Combination index (CI)” value [1, 15] was 1.22 and the Type of interaction [1, 16] was “moderate synergism”. The “Combination index (CI)” value [1, 16] was 0.81, the Type of interaction [1, 17] was “moderate synergism” and the “Combination index (CI)” value [1, 17] was 0.75. For the same compound, the Type of interaction [1, 18] was “synergism”, the “Combination index (CI)” value [1, 18] was 0.62 and the Type of interaction [1, 19] was “synergism”. For the same compound, the “Combination index (CI)” value [1, 19] was 0.60, the “FL-1 (mean fluorescence intensity of the cells)” value (P-glycoprotein; [9]) was 8.01 and the “FAR (fluorescence activity ratio)” value (P-glycoprotein; [10]) was 1.04. The “FL-1 (mean fluorescence intensity of the cells)” value (P-glycoprotein; [11]) was 15.60, the “FAR (fluorescence activity ratio)” value (P-glycoprotein; [12]) was 2.02 and the “relative fluorescence index (RFI)” value [2, 13] was 1.04.

CC(C)=CCC/C(C)=C/COc1ccc2ccc(=O)oc2c1 [Compound 5, auraptene] was tested, and the “effects with doxorubicin (in words)” value [1] was “antagonistic effects”, the “Combination index (CI)” value ([1]; ratio 9.2:1, starting concentration 80 μM) was 3.16 and the Type of interaction [1, 20] was “strong antagonism”. The “Combination index (CI)” value [1, 20] was 8.37, the Type of interaction [1, 21] was “slight antagonism” and the “Combination index (CI)” value [1, 21] was 1.13. The Type of interaction [1, 22] was “antagonism”, the “Combination index (CI)” value [1, 22] was 1.72 and the Type of interaction [1, 23] was “antagonism”. For the same compound, the “Combination index (CI)” value [1, 23] was 2.06, the Type of interaction [1, 24] was “strong antagonism” and the “Combination index (CI)” value [1, 24] was 5.30. For the same compound, the “FL-1 (mean fluorescence intensity of the cells)” value (P-glycoprotein; [9]) was 13.60, the “FAR (fluorescence activity ratio)” value (P-glycoprotein; [10]) was 1.76 and the “FL-1 (mean fluorescence intensity of the cells)” value (P-glycoprotein; [11]) was 30.80. For the same compound, the “FAR (fluorescence activity ratio)” value (P-glycoprotein; [12]) was 4.00.

In the case of CC1(C)O[C@H]2CC(=O)OC[C@]23[C@H]2CC[C@@]4(C)[C@H](c5ccoc5)OC(=O)[C@H]5O[C@]54[C@]2(C)C(=O)C[C@@H]13 [Compound 9, limonin], the “FL-1 (mean fluorescence intensity of the cells)” value (P-glycoprotein; [9]) is reported as 2.92, the “FAR (fluorescence activity ratio)” value (P-glycoprotein; [10]) is reported as 0.38 and the “FL-1 (mean fluorescence intensity of the cells)” value (P-glycoprotein; [11]) is reported as 10.00. The “FAR (fluorescence activity ratio)” value (P-glycoprotein; [12]) was 1.30.

In the case of COc1cc2c(cc1OC)CN(CCc1ccc(NC(=O)c3cc(OC)c(OC)cc3NC(=O)c3cnc4ccccc4c3)cc1)CC2 [Tariquidar, reference compound], the “FAR (fluorescence activity ratio)” value (P-glycoprotein; [25]) is reported as 11.44 and the “FL-1 (mean fluorescence intensity of the cells)” value (P-glycoprotein; [25]) is reported as 88.20.

In the case of COC(=O)[C@H]1[C@H]2C[C@@H]3c4[nH]c5cc(OC)ccc5c4CCN3C[C@H]2C[C@@H](OC(=O)c2cc(OC)c(OC)c(OC)c2)[C@@H]1OC [reserpine, reference compound], the “relative fluorescence index (RFI)” value ([2]; minute 60, positive control 25 μM) is reported as 2.77.
